MrgX1 antag: human MrgX1 receptor antagonism, primary screen. AID 588676. B-score at 10 µM. MRGX1-HEK293 calcium flux, Fluo-4, BAM8-22 antagonism; hits give low values. 310,000 tested, 1.3% active. Q96LB2;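 active = calcium-response B-score plate-corrected more than 3 library SD below zero, starting fluorescence within 5 deviations, no agonist response on first addition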;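 also: peak minus trough fluorescence over baseline after final BAM8-22 challenge near maximal dose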
Target sequence (Q96LB2 whole entry, looked up): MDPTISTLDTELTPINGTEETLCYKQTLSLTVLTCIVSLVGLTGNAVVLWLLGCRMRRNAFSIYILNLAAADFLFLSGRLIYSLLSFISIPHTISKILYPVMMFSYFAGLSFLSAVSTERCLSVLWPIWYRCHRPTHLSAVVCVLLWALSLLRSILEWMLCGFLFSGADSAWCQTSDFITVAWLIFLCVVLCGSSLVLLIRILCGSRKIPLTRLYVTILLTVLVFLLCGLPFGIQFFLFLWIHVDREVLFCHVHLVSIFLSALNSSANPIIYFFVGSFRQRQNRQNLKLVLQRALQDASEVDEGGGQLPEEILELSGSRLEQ
RGS4 block: inhibitors of human RGS4; HEK293 M3R/RGS4 inducible, Fluo-4 calcium flux; hits give high values; triggered by carbachol at its EC20; AID 463165; B-score at 10 µM; 310,000 tested, 0.45% active;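 active = B-score, a plate-corrected calcium signal, over three deviations above library mean, with baseline fluorescence within five deviations of library mean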;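 also: RGS4 expression induced by doxycycline in cells with stable M3 receptor; B-score is computed from the integrated fluorescence ratio over baseline after carbachol; higher B-score means a larger calcium signal and so more RGS4 inhibition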
Target sequence (P49798 whole entry, looked up): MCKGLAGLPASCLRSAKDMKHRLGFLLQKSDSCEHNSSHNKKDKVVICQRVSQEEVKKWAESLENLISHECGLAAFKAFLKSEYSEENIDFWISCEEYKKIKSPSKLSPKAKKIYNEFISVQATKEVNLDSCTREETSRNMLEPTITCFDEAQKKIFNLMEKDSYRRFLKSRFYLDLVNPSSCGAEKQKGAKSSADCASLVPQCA
MrgX1 ag: activates human MrgX1 receptor signaling. Q96LB2. MrgX1-HEK293 cells, Fluo-4 calcium fluorescence, agonist mode; hits give high values. B-score at 10 µM. 310,000 tested, 0.44% active;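 active = calcium response B-score plate-corrected fluorescence ratio at least 3 library SD, with starting fluorescence B-score inside 5 SD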
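Test system: HEK293 cells stably expressing human MrgX1 receptor; amount: 15,000 cells per well; doses: compound delivered in addition one of three; times: overnight plating before 1 h dye loading; detection: Fluo-4 NW calcium-flux fluorescence, kinetic read; read-out basis: B-scored fluorescence response ratio; controls: positive and negative controls per plate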
RGS4 pot: RGS4 potentiation or activation; HEK293 M3R/inducible RGS4, carbachol calcium flux Fluo4; hits give low values; B-score at 10 µM; 310,000 tested, 0.92% active; AID 463111;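 active = B-score of the integrated calcium signal more than 4 SD below the library mean, with starting fluorescence not abnormally high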;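 also: negative B-score means reduced calcium response which marks RGS4 activation or potentiation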
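Material: M3R-expressing HEK293 line, RGS4 induced by doxycycline | Schedule: Overnight RGS4 induction, 30 min dye load 37 °C, 20 min compound RT | Measured by: Fluo4 fluorescence kinetic imaging of calcium | Read-out: Integrated calcium ratio converted to B score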
MrgX1 allo act: allosterically activates human MrgX1 receptor signaling | B-score at 10 µM | MrgX1-HEK293, Fluo-4 calcium flux, FDSS; hits give high values | 310,000 tested, 0.63% active;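 active = plate-corrected calcium response at least 3 library SD above typical, normal starting fluorescence, not activating the receptor alone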;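 also: compound read alongside a low EC10 to EC30 dose of BAM8-22 agonist; peak minus trough fluorescence over baseline measured at the second addition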
MrgX1 antag conf: human MrgX1 receptor antagonism, re-confirmation screen | MrgX1-HEK293, BAM8-22 calcium flux, Fluo-4; hits give low values | 2,300 tested, 19% active | shares compounds with MrgX1 antag | remaining BAM8-22 calcium response % of control (hits give low values), % at 10 µM;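 active = remaining agonist calcium response no higher than 100% minus 3 SD of agonist-only control wells, with starting fluorescence near control levels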;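 also: agonist BAM8-22 given at a near maximal EC90 to ECmax level; peak minus minimum fluorescence divided by baseline after agonist addition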
HEK293 Ca flux: counter-screen for MrgX1 antagonists: effect in parental HEK293 cells | shares compounds with MrgX1 antag | fluorescence ratio F(max-min)/F0 at 10 µM | AID 624111 | 4,000 tested, 2% active | Fluo-4 calcium fluorescence, FDSS;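 active = duplicate-averaged calcium fluorescence ratio at least three times the standard deviation of buffer wells, a nonspecific response in parental cells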
HEK293 Ca counter: MrgX1 allosteric activator counter-screen hit in parental HEK293 cells; shares compounds with MrgX1 antag; parental HEK293 calcium flux, Fluo-4 fluorescence ratio; hits give high values; fluorescence ratio F(max-min)/F0 at 10 µM; 4,000 tested, 0.4% active; AID 624114;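 active = calcium fluorescence ratio, averaged over duplicates, at least 3 SD of the buffer-well ratio, meaning a nonspecific response in receptor-free cells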;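 also: untransfected parental HEK293 lacking MrgX1 used as counterscreen for MrgX1 allosteric activators; fluorescence change taken during the second addition on a kinetic imager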
HEK293 Ca cntr2: activity in parental HEK293 cells lacking MrgX1 receptor | shares compounds with MrgX1 antag | Fluo-4 calcium fluorescence (FDSS); hits give high values | fluorescence ratio F(max-min)/F0 at 10 µM | 4,000 tested, 8.7% active | AID 624115;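 active = calcium fluorescence ratio at least three times the spread of buffer wells, meaning a non-specific response in parental cells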
An asterisk follows results filed as active; i = inactive; . = no result shown. Only some compounds are listed: those with a hit (about 3.5% of all), similar ones and a draw of the others.

SMILES | MrgX1 antag | RGS4 block | MrgX1 ag | RGS4 pot | MrgX1 allo act | MrgX1 antag conf | HEK293 Ca flux | HEK293 Ca counter | HEK293 Ca cntr2
COC(=O)c1c(NC(=O)CSc2ccccc2N)sc(C)c1C | -4.7* | i | i | i | i | i | i | i | i
C=C(C)C(=O)Nc1cccc(C2=NOC3(C2)C[C@H](C(N)=O)N(C(=O)COc2ccc(Cl)cc2)C3)c1 (some centres not stated) | i | i | i | i | i | . | . | . | .
Cc1ccnc(NS(=O)(=O)c2ccc(NC(=O)Cc3ccccc3)cc2)n1 | i | i | i | i | i | . | . | . | .
CCOC(=O)c1c(C)[nH]c2cc(Br)c(O)cc12 | -7.4* | i | i | i | i | 73%* | i | i | i
Cn1nnnc1SCc1ccc([N+](=O)[O-])cc1 | i | i | i | i | i | . | . | . | .
S=C(NCc1cccs1)Nc1cccc(Cl)c1 | -5.1* | i | i | i | i | i | i | i | i
C=CCOc1ccc(Br)cc1CNCCCN1CCOCC1 | i | i | i | i | i | . | . | . | .
COc1ccccc1Nc1nc2ccccc2n1C | -4.8* | i | i | i | i | i | i | i | i
Cc1ccc(Oc2ccc(OCC(=O)NC(CC(C)C)C(=O)O)cc2)cc1 (configuration not stated) | i | i | i | i | i | . | . | . | .
CCOC(=O)c1sc2cc([N+](=O)[O-])cc(SCC(C)C)c2c1N | -10* | i | i | i | i | i | 0.6* | i | i
CC(C)S(=O)(=O)c1csc(NC(=O)Nc2cc(Cl)ccc2Cl)c1Cl | i | i | i | i | i | . | . | . | .
CS(=O)(=O)N1CCC(Oc2ccccc2C(=O)N2CCCCC2CO)CC1 (configuration not stated) | -4.6* | i | i | i | i | i | i | i | i
CCOC(=O)C1=C(C)N(C)C(C)=C(C(=O)OCC)C1c1ccccn1 | -7.2* | i | i | i | i | i | i | i | i
CCN(CC)c1ccc2c(Cl)c(Br)c(=O)oc2c1 | -14* | i | i | i | i | i | 0.037* | i | i
Cn1c(=O)oc2cc(S(=O)(=O)NCCC(=O)N3CCc4ccccc43)ccc21 | -5.1* | i | i | i | i | i | i | i | i
O=C(NCc1cccnc1)c1cc(S(=O)(=O)N2CCCCC2)ccc1Cl | i | i | i | i | i | . | . | . | .
CC1CCN(CCCCOc2ccccc2Br)CC1 | i | i | i | i | i | . | . | . | .
CCC(C)NC(=O)C1c2ccccc2C(=O)N1Cc1ccccc1OC (configuration not stated) | i | i | i | i | i | . | . | . | .
COCC(=O)N1CCN(c2nc3ccccc3o2)CC1 | -4.5* | i | i | i | i | i | i | i | i
CC(C)Oc1ccc(C(=O)Nc2nnc(SCC(=O)N3CCOCC3)s2)cc1 | -4.9* | i | i | i | i | i | i | i | i
CN1CCN(S(=O)(=O)c2ccc(Oc3ccc(F)c(Cl)c3)nc2)CC1 | i | i | i | i | i | . | . | . | .
CC(C)Cc1ccc(C(C)C(=O)Nc2ccc(O)cc2)cc1 (configuration not stated) | -8.2* | i | i | i | i | i | i | i | 66*
O=C(CSc1nnc(NC(=O)c2cc(Br)ccc2Cl)s1)NCC1CCCO1 (configuration not stated) | -13* | i | i | i | i | i | i | i | i
O=C(NNC(=O)c1cc(-c2cccnc2)nc2ccccc12)Nc1ccc(Cl)cc1 | -13* | i | i | i | 6.9* | i | i | i | i
NC(=S)Nc1ccc(Cl)cc1Cl | -6.5* | i | i | i | i | i | i | i | i
SMILES | MrgX1 antag | RGS4 block | MrgX1 ag | RGS4 pot | MrgX1 allo act | MrgX1 antag conf | HEK293 Ca flux | HEK293 Ca counter | HEK293 Ca cntr2
CCOC(=O)N1CCC(NC(=O)c2cnc3n(c2=O)CCS3)CC1 | i | i | i | i | i | . | . | . | .
CN(CC(=O)N1CCCC1)S(=O)(=O)c1ccc2ccccc2c1 | i | i | i | i | i | . | . | . | .
Cc1cc(Nc2ccc(C)c(Br)c2)n2nc(C)nc2n1 | i | i | i | i | i | . | . | . | .
Cc1nnc(C)n1/N=C/c1cccnc1 | -7.1* | i | i | i | i | i | i | i | i
CCN(Cc1ccccc1)S(=O)(=O)c1ccc2oc(C(=O)O)c(C)c2c1 | -5.2* | i | i | i | i | i | i | i | i
COc1ccc(-c2csc(NC(=O)Cc3ccccc3F)n2)cc1OC | -6.1* | i | i | i | i | 78%* | i | i | i
COc1ccc(-c2csc3nc(C)nc(N4CCN(C(C)=O)CC4)c23)cc1OC | i | i | i | i | i | . | . | . | .
Cc1sc2nc(SCC(=O)N3CCCC3)[nH]c(=O)c2c1C | i | i | i | i | i | . | . | . | .
CCOc1ccc(C(=O)CCC(=O)Nc2ccc(C)cn2)cc1 | -5.7* | i | i | i | i | 81%* | i | i | i
O=C(NCCc1ccccc1)C1CCN(S(=O)(=O)N2CCC3(CC2)OCCO3)CC1 | -6* | i | i | i | i | i | i | i | i
CC12CCC(C(=O)N/N=C/c3ccc(O)cc3O)(OC1=O)C2(C)C (configuration not stated) | i | i | i | i | i | . | . | . | .
Oc1ccc(C[C@@H]2CNCCN2CCc2cc(C(F)(F)F)cc(C(F)(F)F)c2)cc1 | i | i | i | i | i | . | . | . | .
COc1cc(NC(=O)c2ccc(S(=O)(=O)N(C)C)cc2)cc(OC)c1OC | -5.3* | i | i | i | i | i | i | i | i
CCn1c2ccccc2c2cc(NC(=O)COC(=O)c3ccc(O)cc3)ccc21 | -7.7* | i | i | i | i | i | i | i | i
CC(NC(=S)NC1CCCCC1)c1ccc(C(C)(C)C)cc1 (configuration not stated) | -6.8* | i | i | i | i | 51%* | i | i | i

Screening results deposited in PubChem by Johns Hopkins Ion Channel Center.
